# Assay results as given in PubChem BioAssay AID624072 (Broad Institute, 2012).
# The source made the active and inactive calls.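 How the source made its calls: active means compounds whose fitted curve reaches a 35% growth drop at up to twice the top tested dose; inconclusive means flat curve with a 30 to 70% growth drop, or poor fit; inactive means opposite effect, flat curve, or crossing beyond the limit.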
# Test system: not listed separately
# Test: iron-limited growth inhibition, mexAB-oprM mutant – whole organism, PAK mexAB-OprM mutant, OD600, EDDHA, dry powder, set 3, dose response (AID 624072)
# Settings: P. aeruginosa PAK mexAB-oprM, EDDHA, OD600 growth, 28 h; at 100 µM (top of the series)
# Summary of the method: (§1)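 material = Pseudomonas aeruginosa PAK efflux pump deletion mutant ΔmexAB-oprM | buffer or medium = iron-limited succinate M9 medium, pH 7.0, with 2 µM EDDHA chelator | schedule = 28 h compound exposure at 30 °C, humidified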
row,SMILES,"activity change, negative = growth inhibition"
1,COCCNC(C#N)c1ccc(Cl)cc1 (stereo not given),-9.68% (inactive)

# Test system: P. aeruginosa PAK mexAB-oprM, EDDHA, OD600 growth, 28 h
# Test: as above
# Settings: not given
# Summary of the method: as §1
row,SMILES,AC35 [µM]
1,N#CC(c1ccc(Cl)cc1)c1cccc(Cl)n1 (stereo not given),5.35
2,N#CC(c1ccc(Cl)cc1)c1cccc(C(F)(F)F)n1 (stereo not given),3.92
3,N#CC(c1ccc(Cl)cc1)c1ccc(Cl)cn1 (stereo not given),9.77
4,N#CC(c1cccc(Cl)n1)c1ccc(Cl)cc1F (stereo not given),6.02
5,N#CC(c1ccc(Cl)cc1)c1ncccc1Cl (stereo not given),6.94
6,CCCCC(c1ccc(Cl)cc1)c1nn[nH]n1 (stereo not given),97.2
7,COCCC(C#N)c1ccc(F)cc1 (stereo not given),98.3
8,N#CC(c1ccc(F)cc1)c1cccc(C(F)(F)F)n1 (stereo not given),3
9,N#CC(c1cccc(C(F)(F)F)n1)c1ccc(Cl)cc1F (stereo not given),4.24
